Assay results taken from the RNAGym collection of RNA variant scans (doi:10.1126/science.aae0568).
This sample holds only a part of the variants without activity.

B1: tRNA (parent)
chain: GUUCCGUUGGCGUAAUGGUAACGCGUCUCCCUCCUAAGGAGAAGACUGCGGGUUCGAGUCCCGUACGGAACG

Variants of: B1
Assay: yeast fitness relative to wild type (ratio to wild type); higher = fitter; tRNA-Arg(CCU), competitive growth, 37 C, YPD
How it was run: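 Changes in genotype frequencies gave Darwinian fitness relative to wild type. Frequencies were read by 100-nucleotide paired-end sequencing of gene amplicons before and after pooled Saccharomyces cerevisiae strains, carrying tRNA-Arg(CCU) gene variants at the native locus, were competed in YPD at 37°C for 24 hours in six replicates. A genotype was kept only with ≥ 100 starting reads, and estimates < 0.5 were set to 0.5.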

| Variant | yeast fitness |
| --- | --- |
| GUUCCGUUGGCGUAAUGGUAACGCGUCUCCCUCCUAAGGAGUAGACCGCGGGUUCGAGUCCCGUACGGAACG [A42U U47C] | 0.939 |
| GUUCCGUUGGCGUAAUGGUAACGCGUCUCCCUCCUAAGGAGUAGACAGCGGGUUCGAGUCCCGUACGGAACG [A42U U47A] | 0.789 |
| GUUCCGUUGGCGUAAUGGUAACGCGUCUCCCUCCUAAGGAGUACACUGCGGGUACGAGUCCCGUACGGAACG [A42U G44C U54A] | ≤ 0.5 |
| GUUCCGUUGGCGUAAUGGUAACGCGUCUCCCUCCUAAGGAGUAGACUGCGGGUUCGAAUCGCGUACGGAUCG [A42U G58A C61G A70U] | ≤ 0.5 |
| GUUCCGUUGGCGUAAUGGUAACGCGUCUCCCUCCUAAGGAGUAGACGGCGGGUUCGCGUCACGUACGGAACG [A42U U47G A57C C61A] | ≤ 0.5 |
| GUUCCGUUGGCGUAAUGGUAACGCGUCUCCCUCCUAAGGAGUAGACUGCGGGUACGAAUCCCGUACGGAACG [A42U U54A G58A] | ≤ 0.5 |
| GUUCCGUUGGCGUAAUGGUAACGCGUCUCCCUCCUAAGGAGUAGACUGCGGGUUCGAGUCCUGUACGGACCG [A42U C62U A70C] | 0.594 |
| GUUCCGUUGGCGUAAUGGUAACGCGUCUCCCUCCUAAGGAGUACACUGCGGGUUCGAGUCCCGUACGGAACG [A42U G44C] | 0.842 |
| GUUCCGUUGGCGUAAUGGUAACGCGUCUCCCUCCUAAGGAGUAGACUGCGGGUUCGAGUCAAAUACGGAACG [A42U C61A C62A G63A] | 0.748 |
| GUUCCGUUGGCGUAAUGGUAACGCGUCUCCCUCCUAAGGAGUAGACUGCGGGUUCGUCUCCCGUACGGAACG [A42U A57U G58C] | 0.542 |
| GUUCCGUUGGCGUAAUGGUAACGCGUCUCCCUCCUAAGGAGACGACUGCGGGUUCGUGUCCCAUACGGAACG [A43C A57U G63A] | 0.556 |
| GUUCCGUUGGCGUAAUGGUAACGCGUCUCCCUCCUAAGGAGACGACUGCGGGUUCGCGUCCCGUACGGAUCG [A43C A57C A70U] | 0.53 |
| GUUCCGUUGGCGUAAUGGUAACGCGUCUCCCUCCUAAGGAGUAGAGUGCGGGUUCGAGUCCCGUACGGAACG [A42U C46G] | 1.12 |
| GUUCCGUUGGCGUAAUGGUAACGCGUCUCCCUCCUAAGGAGUAGACUGCGGGUUCGAGUCCCGUACGGAUCG [A42U A70U] | 0.919 |
| GUUCCGUUGGCGUAAUGGUAACGCGUCUCCCUCCUAAGGAGUAGACUGCGGGUUCGAGUCCCGUACGGAGCG [A42U A70G] | 1 |
| GUUCCGUUGGCGUAAUGGUAACGCGUCUCCCUCCUAAGGAGUAGACUGCGGGUUCGAGUCCCGUACGGACCG [A42U A70C] | 1.01 |
| GUUCCGUUGGCGUAAUGGUAACGCGUCUCCCUCCUAAGGAGUAGACUGCGGGUGCGAGUCCCGUACGGAACG [A42U U54G] | 0.605 |
| GUUCCGUUGGCGUAAUGGUAACGCGUCUCCCUCCUAAGGAGUAGACUGCGGGUCCGAGUCCCGUACGGAACG [A42U U54C] | 0.897 |
| GUUCCGUUGGCGUAAUGGUAACGCGUCUCCCUCCUAAGGAGUAGACUGCGGGUUCGUGUCCUGUACGGAACG [A42U A57U C62U] | 0.529 |

| Variant | yeast fitness |
| --- | --- |
| GUUCCGUUGGCGUAAUGGUAACGCGUCUCCCUCCUAAGGAGUAGACUGCAGGUUCGAGUCCCGUACGGAACG [A42U G50A] | 0.743 |
| GUUCCGUUGGCGUAAUGGUAACGCGUCUCCCUCCUAAGGAGACGACUGCGGGUUCGUGUCCGGUACGGAACG [A43C A57U C62G] | 0.571 |
| GUUCCGUUGGCGUAAUGGUAACGCGUCUCCCUCCUAAGGAGUAGACUGCGGGUUCGAGUCCCGUAAGGAACG [A42U C66A] | 0.702 |
| GUUCCGUUGGCGUAAUGGUAACGCGUCUCCCUCCUAAGGAGUAGACUGCGGGUUCGAGUCCUGUCCGGAACG [A42U C62U A65C] | 0.526 |
| GUUCCGUUGGCGUAAUGGUAACGCGUCUCCCUCCUAAGGAGUAGACUGCGGGUUCGAUUCCCGUACGCAACG [A42U G58U G68C] | ≤ 0.5 |
| GUUCCGUUGGCGUAAUGGUAACGCGUCUCCCUCCUAAGGAGUAGACAGCGAGUUCGAGUCCCGUACGGAACG [A42U U47A G51A] | ≤ 0.5 |
| GUUCCGUUGGCGUAAUGGUAACGCGUCUCCCUCCUAAGGAGACGGCUGCGGGUUCGAGUCCCGUACAGAACG [A43C A45G G67A] | 0.659 |
| GUUCCGUUGGCGUAAUGGUAACGCGUCUCCCUCCUAAGGAGUAGACUGCGGGUUCGAGUCCAGUUCGGAACG [A42U C62A A65U] | 0.604 |
| GUUCCGUUGGCGUAAUGGUAACGCGUCUCCCUCCUAAGGAGUAGACUGCGGGUUCGAGUCCCGCACGGAACG [A42U U64C] | 1.05 |
| GUUCCGUUGGCGUAAUGGUAACGCGUCUCCCUCCUAAGGAGUAGACUGCGGGUUAGAGUCCCGUCCGGAACG [A42U C55A A65C] | 0.538 |
| GUUCCGUUGGCGUAAUGGUAACGCGUCUCCCUCCUAAGGAGUAGACUGCGGGUUCAAGUCCAGUACGGAACG [A42U G56A C62A] | 0.586 |
| GUUCCGUUGGCGUAAUGGUAACGCGUCUCCCUCCUAAGGAGUAGACUGCGGGUUCGACAUCCGUACGGAACG [A42U G58C U59A C60U] | 0.659 |
| GUUCCGUUGGCGUAAUGGUAACGCGUCUCCCUCCUAAGGAGUAGACUGCGGGUUCGAGUCCCGUACGGUACG [A42U A69U] | 1.02 |
| GUUCCGUUGGCGUAAUGGUAACGCGUCUCCCUCCUAAGGAGUACACUGCGGGCUCGAGUCCCGUACGGAACG [A42U G44C U53C] | ≤ 0.5 |
| GUUCCGUUGGCGUAAUGGUAACGCGUCUCCCUCCUAAGGAGUAGACUGCGGGAUCGAGUCCCGUACGGAACG [A42U U53A] | 0.565 |
| GUUCCGUUGGCGUAAUGGUAACGCGUCUCCCUCCUAAGGAGUAGACUGCGGGUUCGAGUUCCGUACGGAACG [A42U C60U] | 0.769 |
| GUUCCGUUGGCGUAAUGGUAACGCGUCUCCCUCCUAAGGAGUAGACUGCGGGUUCGAGUGCCGUACGGAACG [A42U C60G] | 0.579 |
| GUUCCGUUGGCGUAAUGGUAACGCGUCUCCCUCCUAAGGAGACGACUGCGGGUUCGCGUCCCGUACGGAACG [A43C A57C] | 0.681 |
